Measured values collected from several papers.
Compare with care: the assays were run in different laboratories.
DRD4: D(4) dopamine receptor (DRD4, Homo sapiens, UniProt P21917)
PI4KA: Phosphatidylinositol 4-kinase alpha (PI4KA, Homo sapiens, UniProt P42356)

SMILES	target	test	test system	setting	inhibition [%]
O=C(Nc1ccc(S(=O)(=O)N2CCC(Cl)CC2)cc1)c1ccc([N+](=O)[O-])o1	DRD4	ligand displacement, radioligand	–	10 µM	1
O=C1N=C(N2CCCCN2)S/C1=C\c1ccc(F)cc1O	Neurotensin receptor type 1 (NTSR1, Homo sapiens, UniProt P30989)	ligand displacement, radioligand	–	10 µM	< 10
CC(C)C[C@H](NC(=O)[C@H](CC(C)C)NC(=O)CNC(=O)[C@H](C)NC(=O)[C@H](C)NC(=O)[C@H](CCCNC(=N)N)NC(=O)CNC(=O)CCCCNC(=O)[C@H](CCCCN)NC(=O)[C@H]1CCCN1C(=O)[C@H](CCCCN)NC(=O)[C@H](CCCCN)NC(=O)[C@H](CCCCN)NC(=O)[C@H](CCCCN)NC(=O)[C@H](Cc1ccc(O)cc1)NC(=O)[C@@H](N)Cc1c[nH]c2ccccc12)C(N)=O	Neuropeptides B/W receptor type 1 (NPBWR1, Homo sapiens, UniProt P48145)	calcium signal, antagonist	–	10 µM	95
O=C(Oc1nsnc1N1CCN(c2ccccc2)CC1)N1CCCCC1	Monoacylglycerol lipase ABHD6 (ABHD6, Homo sapiens, UniProt Q9BV23)	enzyme activity, inhibitor, fluorescence	–	1 µM, lysate	40
O=C(CSc1nc2nccnc2c(=O)n1CCc1ccccc1)Nc1nccs1	PI4KA	enzyme activity, inhibitor	–	10 µM	-5
N#Cc1cc(Cn2c(N3CCCC3)nc3ccccc32)ccc1F	DRD4	ligand displacement	–	10 µM	-0.93
CCN1CC(c2ccccc2)c2cc(OC)c(OC)c3c2C1Cc1cc2c(cc1-3)OCO2 (stereo not shown)	5-hydroxytryptamine receptor 5A (HTR5A, Homo sapiens, UniProt P47898)	ligand displacement, radioligand	–	10 µM	-12.1
CCN(CC)c1ccc(C2Nc3ccc(C(=O)c4ccccc4)cc3NC3=C2C(=O)CC(C)(C)C3)cc1 (stereo not shown)	DRD4	ligand displacement, radioligand	–	10 µM	100
CCN1CCN(Cc2ccc(NC(=O)c3ccc(C)c(Oc4ccnc5[nH]ccc45)c3)cc2C(F)(F)F)CC1	PI4KA	target engagement in cells, inhibitor, chemoproteomics	Huh-7	10 µM	-10.4
CS(=O)(=O)Nc1cccc(-c2csc(NC(=O)CSc3nc4nccnc4c(=O)n3CCc3ccccc3)n2)c1	PI4KA	enzyme activity, inhibitor	–	10 µM	5
Cn1cnc(Br)c1C1=CN(c2ncnc3[nH]cnc23)CCS1	Mitogen-activated protein kinase kinase kinase 19 (MAP3K19, Homo sapiens, UniProt Q56UN5)	enzyme activity, inhibitor, radiometric	–	2 µM	92.8
O=C(CSc1nc2nccnc2c(=O)n1CCc1ccccc1)Nc1ccccc1	PI4KA	enzyme activity, inhibitor	–	10 µM	< 20
CCCNc1nc2ccccc2n1Cc1ccc(Cl)cc1	DRD4	ligand displacement	–	10 µM	2.14
